Source: ChEMBL document CHEMBL4261642, “Design, synthesis, and ex vivo evaluation of a selective inhibitor for retinaldehyde dehydrogenase enzymes” (Bioorg Med Chem, 2018)
The source made the active and inactive calls. The rule behind the calls is not given here.

Assays:
[1] = Inhibition of N-terminal His6-tagged recombinant chick RALDH3 expressed in Escherichia coli BL21(DE3) cells using RAL as substrate preincubated for 20 mins followed by substrate addition and measured after 30 mins in presence of NADH by fluorescence assay; set-up: species or system Gallus gallus
Outline: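 Purified His-tagged recombinant enzyme in dialysis buffer with 2 mM DTT. Amounts were chick RALDH1 2 μg (0.358 μM), chick RALDH2 0.5 μg (0.091 μM), chick RALDH3 2 μg (0.355 μM) and human RALDH2 1 μg (0.176 μM). Enzyme pre-incubated 20 min at 37°C with 0–10 μM inhibitor in DMSO. Reaction started with final 4 mM NAD+ in pyrophosphate pH 8.2 buffer plus 250 μM retinaldehyde, 30 min at 37°C. NADH read fluorimetrically (Ex/Em 540/590) against a standard curve. Triplicates, 3–5 experiments.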

[2] = target: T1, Retinal dehydrogenase 2 (Gallus gallus) (UniProt O93344); test: Inhibition of chick RALDH2 expressed in doxycycline-inducible HEK293 cells assessed as inhibition of ATRA synthesis at 1 uM after 24 hrs in presence of […]; type: cell-based
T1 sequence (whole entry): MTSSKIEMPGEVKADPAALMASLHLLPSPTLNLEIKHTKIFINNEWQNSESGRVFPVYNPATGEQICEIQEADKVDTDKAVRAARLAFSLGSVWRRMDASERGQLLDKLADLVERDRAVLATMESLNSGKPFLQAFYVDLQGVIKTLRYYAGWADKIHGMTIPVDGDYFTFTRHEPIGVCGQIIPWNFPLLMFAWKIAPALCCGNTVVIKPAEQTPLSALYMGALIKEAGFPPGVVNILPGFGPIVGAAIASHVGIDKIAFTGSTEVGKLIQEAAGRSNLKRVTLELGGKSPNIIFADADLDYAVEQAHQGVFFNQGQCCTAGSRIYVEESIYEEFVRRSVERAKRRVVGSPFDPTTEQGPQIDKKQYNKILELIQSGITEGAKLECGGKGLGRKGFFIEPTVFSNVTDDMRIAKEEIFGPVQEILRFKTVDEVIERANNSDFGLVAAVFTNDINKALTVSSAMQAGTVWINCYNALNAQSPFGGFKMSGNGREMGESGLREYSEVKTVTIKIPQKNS

[3] = target: T1, Retinal dehydrogenase 2 (Gallus gallus); test: Inhibition of chick RALDH2 expressed in doxycycline-inducible HEK293 cells assessed as inhibition of ATRA synthesis at 2 uM after 24 hrs in presence of ATRA and NAD+; type: cell-based
[4] = target: T2, Aldehyde dehydrogenase 1A1 (Gallus gallus) (UniProt P27463); test: Irreversible inhibition of N-terminal His6-tagged recombinant chick RALDH1 expressed in Escherichia coli BL21(DE3) cells using RAL as substrate assessed as reduction in enzyme Vmzx preincubated for 20 mins followed by substrate addition and measured after 30 mins in presence of NADH by fluorescence assay
T2 sequence (whole entry): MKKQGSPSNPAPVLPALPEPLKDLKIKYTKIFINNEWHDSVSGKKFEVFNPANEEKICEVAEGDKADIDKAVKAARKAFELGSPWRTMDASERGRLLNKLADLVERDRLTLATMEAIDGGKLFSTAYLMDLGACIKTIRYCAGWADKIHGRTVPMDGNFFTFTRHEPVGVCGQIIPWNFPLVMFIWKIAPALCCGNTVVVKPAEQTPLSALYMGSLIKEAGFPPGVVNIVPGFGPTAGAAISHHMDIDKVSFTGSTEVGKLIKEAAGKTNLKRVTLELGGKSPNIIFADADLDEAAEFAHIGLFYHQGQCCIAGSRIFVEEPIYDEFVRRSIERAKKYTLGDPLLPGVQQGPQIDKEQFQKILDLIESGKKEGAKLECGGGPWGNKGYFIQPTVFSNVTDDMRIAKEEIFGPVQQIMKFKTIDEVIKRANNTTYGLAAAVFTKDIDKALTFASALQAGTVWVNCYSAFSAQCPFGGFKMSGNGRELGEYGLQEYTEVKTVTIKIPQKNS

[5] = target: T1, Retinal dehydrogenase 2 (Gallus gallus); test: Inhibition of N-terminal His6-tagged recombinant chick RALDH2 expressed in Escherichia coli BL21(DE3) cells at 250 nM using RAL as substrate assessed as remaining activity preincubated for 40 mins followed by all-trans-retinaldehyde and substrate addition measured after 30 mins in presence of NAD+ by fluorescence assay
Outline: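 Chick RALDH2 (91 nM) pre-incubated with 250 nM inhibitor for 0–80 min at 37°C, alone or with 250 μM retinaldehyde or 250 μM NAD+. Reaction then started with the missing substrate and/or cofactor (250 μM retinaldehyde, 4 mM NAD), 30 min at 37°C. Fluorimetric NADH; % activity remaining. Triplicates.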

HEK293 = test: Cytotoxicity against doxycycline-inducible chicken RALDH2 expressing HEK293 cells by measuring DNA content after 24 hrs in presence of proteinase K by Pico-green dye-based fluorescence assay; type: functional, cell-based; conditions: Homo sapiens, HEK293, 24 h
Outline: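 Doxycycline-induced (Dox)RALDH2-eGFP HEK293 cells treated with compound in low-serum DMEM. Homogenate aliquots taken before ultracentrifugation were digested with proteinase K (0.05% w/v in 10 mM EDTA, 0.1 M sodium phosphate pH 6.5) at 60°C overnight. DNA measured by PicoGreen fluorescence. Toxicity curves span 0.01–50 μM over 24 h. Two experiments, n = 5 per concentration.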

[6] = target: T3, Aldehyde dehydrogenase, mitochondrial (Homo sapiens, UniProt P05091); test: Inhibition of N-terminal His6-tagged recombinant human mitochondrial ALDH2 using propionaldehyde as substrate preincubated for 20 mins to 1 hr followed by substrate addition and measured for 5 mins in presence of NADH by spectrophotometric assay
T3 sequence (P05091 whole entry): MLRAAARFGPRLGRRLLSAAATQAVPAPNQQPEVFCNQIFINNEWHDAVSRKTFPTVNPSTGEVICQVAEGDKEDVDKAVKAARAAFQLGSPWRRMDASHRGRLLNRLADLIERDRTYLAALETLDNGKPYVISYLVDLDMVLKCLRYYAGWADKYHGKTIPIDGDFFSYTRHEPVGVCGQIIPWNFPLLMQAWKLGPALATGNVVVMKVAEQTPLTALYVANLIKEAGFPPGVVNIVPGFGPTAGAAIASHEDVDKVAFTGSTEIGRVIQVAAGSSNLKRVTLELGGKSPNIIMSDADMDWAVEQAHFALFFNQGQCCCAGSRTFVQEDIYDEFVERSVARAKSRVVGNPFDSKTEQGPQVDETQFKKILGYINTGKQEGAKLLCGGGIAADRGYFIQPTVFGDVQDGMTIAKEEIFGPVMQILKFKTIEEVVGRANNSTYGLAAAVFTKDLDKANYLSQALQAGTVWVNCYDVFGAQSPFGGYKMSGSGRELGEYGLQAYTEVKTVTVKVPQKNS

For `CC1=C(/C=C/C(C)=C/C=C/C(C)=C/C(=O)C(Cl)Cl)C(C)(C)CCC1`, the IC50 [1] was 161 nM, the inhibition [2] was 92% and the inhibition [3] was 93%. For the same compound, the inhibition [4] was “Active”, the Activity [5] was 16.3% and the IC50 (HEK293) was 2940 nM. For the same compound, the IC50 [6] was “Not Active”.
